1 compound from ChEMBL document CHEMBL1149705, “Synthesis and antimicrobial evaluation of new chalcones containing piperazine or 2,5-dichlorothiophene moiety” (2007) can be followed below.

In brackets after ≈: the same amount, converted by molar mass.

Common to all, as to format: functional
Experiment [1] relates to Pichia kudriavzevii. Description: Antifungal activity against Candida krusei GO3 at 250 ug/ml after 48 hrs by agar well diffusion technique. The conditions noted are these: read-out: IZ.
The subject of another experiment is Proteus vulgaris. Description: Antibacterial activity against Proteus vulgaris at 250 ug/ml after 48 hrs by agar well diffusion technique. The conditions noted are these: read-out: IZ. Summed up: (§1)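 Cup-plate agar well diffusion on nutrient agar, set for 1–1.5 h. Cups of 10 mm were bored with a sterile cork borer, and test solution was added by sterile syringe. Plates were incubated at 37 °C for 48 h. The read-out was inhibition zone diameter in mm, graded 0–6 mild, 7–13 moderate and 14–26 efficacy. Ciprofloxacin was the standard; 10% DMSO served as solvent control.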
(Agar diffusion results depend on both activity and mobility in agar.)

The subject of a further experiment is Staphylococcus aureus. Description: Antibacterial activity against Staphylococcus aureus 209p at 250 ug/ml after 48 hrs by agar well diffusion technique. Particulars: read-out: IZ. Summed up: as §1
A further experiment relates to Escherichia coli. Description: Antibacterial activity against Escherichia coli ESS 2231 at 250 ug/ml after 48 hrs by agar well diffusion technique. The conditions noted are these: read-out: IZ. Summed up:
as §1

A further experiment concerns Klebsiella pneumoniae. Description: Antibacterial activity against Klebsiella pneumoniae at 250 ug/ml after 48 hrs by agar well diffusion technique. The conditions noted are these: read-out: IZ. Summed up: as §1
The next experiment concerns Aspergillus fumigatus. Description: Antifungal activity against Aspergillus fumigatus at 250 ug/ml after 48 hrs by agar well diffusion technique. The conditions noted are these: read-out: IZ. Summed up: as §1
In experiment [2] the test system is Candida albicans. The experiment is described as follows: Antifungal activity against Candida albicans at 250 ug/ml after 48 hrs by agar well diffusion technique. The conditions noted are these: read-out: IZ.
For experiment [3], the system named is Nakaseomyces glabratus. Description: Antifungal activity against Candida glabrata HO3 at 250 ug/ml after 48 hrs by agar well diffusion technique. Particulars: read-out: IZ.
Experiment [4] concerns Candida albicans. The experiment is described as follows: Antifungal activity against Candida albicans after 48 hrs by agar well diffusion technique.
Experiment [5] relates to Pichia kudriavzevii. Description: Antifungal activity against Candida krusei GO3 after 48 hrs by agar well diffusion technique.
The subject of experiment [6] is Nakaseomyces glabratus. The experiment is described as follows: Antifungal activity against Candida glabrata HO3 after 48 hrs by agar well diffusion technique.

A word on the MIC50: it is an inhibitory concentration at the 50% level, which refers to growth in some studies and to a panel of isolates in others. The low end stands for greater potency, the high end for weaker potency. As for `Cc1cccc(/C=C/C(=O)c2cc(Cl)sc2Cl)c1`, the zone of inhibition at 250 µg/mL came to 22 mm with Pichia kudriavzevii [1]; 6 mm in the experiment on Proteus vulgaris; 11 mm in the experiment with Staphylococcus aureus; 20 mm in the experiment with Escherichia coli; 10 mm with Klebsiella pneumoniae; 20 mm with Aspergillus fumigatus. In addition, the figures for the zone of inhibition at 250 µg/mL with Candida albicans [2] and in the experiment on Nakaseomyces glabratus [3] were 10 mm and 14 mm, respectively. The MIC50 against Candida albicans [4] worked out at 51.1 µg/mL (≈ 172 µM); with Pichia kudriavzevii [5], 42.3 µg/mL (≈ 142 µM); with Nakaseomyces glabratus [6] it was 65 µg/mL (≈ 219 µM).
